Results taken from ChEMBL document CHEMBL4152212, “Design and synthesis of BPR1K653 derivatives targeting the back pocket of Aurora kinases for selective isoform inhibition” (Eur J Med Chem, 2018).
Calls of active or inactive are those of the source. The rule behind the calls is not given here.

Experiments:
[1] = target: T1, Aurora kinase A (Homo sapiens, UniProt O14965); assay: Inhibition of GST-tagged human recombinant Aurora A kinase domain (123 to 401 residues) expressed in Sf9 cells after 120 mins by kinase-glo luminescence assay
T1 sequence (O14965 whole entry): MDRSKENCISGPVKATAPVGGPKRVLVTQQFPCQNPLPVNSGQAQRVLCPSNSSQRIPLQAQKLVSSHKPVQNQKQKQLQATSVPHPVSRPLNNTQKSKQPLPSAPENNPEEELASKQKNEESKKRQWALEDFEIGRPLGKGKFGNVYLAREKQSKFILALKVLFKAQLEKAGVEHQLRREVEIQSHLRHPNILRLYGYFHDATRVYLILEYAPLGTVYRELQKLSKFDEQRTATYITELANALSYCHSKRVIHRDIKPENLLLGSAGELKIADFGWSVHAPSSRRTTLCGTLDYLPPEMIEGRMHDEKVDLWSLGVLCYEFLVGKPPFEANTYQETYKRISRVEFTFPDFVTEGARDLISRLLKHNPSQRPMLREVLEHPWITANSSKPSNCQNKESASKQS

[2] = target: T2, Aurora kinase B (Homo sapiens, UniProt Q96GD4); assay: Inhibition of human recombinant full length Aurora-B (1 to 344 residues) expressed in Sf9 cells after 90 mins by kinase-glo luminescence assay
[3] = target: T1, Aurora kinase A; assay: Inhibition of Aurora-A autophosphorylation at Thr288 in human HCT116 cells after 1 hr by Western blot analysis; format: cell-based
How it was run: (§1)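 HCT116 cells arrested in mitosis with 200 nM nocodazole for 24 h, then exposed to compound for 1 h over 9 concentrations. Lysed in Laemmli buffer, SDS-PAGE, PVDF immunoblot for phospho-Aurora-A Thr288 / Aurora-B Thr232 with HRP secondary and chemiluminescence. IC50 derived from blot profiles.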

[4] = target: T2, Aurora kinase B; assay: Inhibition of Aurora-B autophosphorylation at Thr232 in human HCT116 cells after 1 hr by Western blot analysis; format: cell-based; how it was run: as §1
[5] = test system: HCT-116; assay: Cytotoxicity against human HCT116 cells; format: functional, cell-based
[6] = test system: Detroit 551; assay: Cytotoxicity against human Detroit 551 cells; format: cell-based
[7] = test system: HeLa; assay: Increase in mitotic index in human HeLa cells after 10 to 12 hrs post thymidine block by pHH3Ser10/Hoechst33342 staining-based immunofluorescence analysis; format: functional, cell-based
How it was run: (§2)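 HeLa cells synchronized by thymidine block, released and treated with compound, fixed at set times (4% paraformaldehyde, 30 min), permeabilized with 0.1% Triton X-100, blocked in 1% BSA. Stained with anti-pHH3Ser10 (1:500, 1.5 h, RT) and Alexa-594 secondary, Hoechst 33342 counterstain. Mitotic index is the percentage of pHH3Ser10-positive cells among about 2000-3000 cells per condition.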

[8] = test system: HeLa; assay: Decrease in mitotic index in human HeLa cells after 10 to 12 hrs post thymidine block by pHH3Ser10/Hoechst33342 staining-based immunofluorescence analysis; format: functional, cell-based; how it was run: as §2

T2 sequence (Q96GD4 whole entry, the tested form may be a part): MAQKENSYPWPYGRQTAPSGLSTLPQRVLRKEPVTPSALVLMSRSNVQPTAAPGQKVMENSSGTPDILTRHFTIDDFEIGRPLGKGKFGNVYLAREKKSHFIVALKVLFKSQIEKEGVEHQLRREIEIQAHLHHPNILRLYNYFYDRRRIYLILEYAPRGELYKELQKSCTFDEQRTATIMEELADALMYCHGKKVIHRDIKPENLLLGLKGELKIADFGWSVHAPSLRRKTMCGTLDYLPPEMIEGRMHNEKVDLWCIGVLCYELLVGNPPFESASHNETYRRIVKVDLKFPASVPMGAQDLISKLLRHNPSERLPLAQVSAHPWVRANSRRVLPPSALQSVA

IC50 [1] [nM] | IC50 [2] [nM] | IC50 [3] [nM] | IC50 [4] [nM] | SMILES | IC50 [5] [nM] | IC50 [6] [µM] | Activity [7] | Activity [8]
233 | 657 | – | – | CC(C)c1cccc(NC(=O)Nc2ccc(CCNc3ncnc4oc(-c5ccccc5)c(Cl)c34)cc2)c1 | – | – | – | –
451 | 976 | – | – | O=C(Nc1ccc(CCNc2ncnc3oc(-c4ccccc4)c(Cl)c23)cc1)Nc1ccc(CN2CCCCC2)cc1 | – | – | – | –
20 | 199 | 59.9 | > 10000 | CN(C)Cc1cccc(NC(=O)Nc2ccc(CCNc3ncnc4oc(-c5ccccc5)c(Cl)c34)cc2)c1 | 578 | 5 | Active | –
52.6 | 74.9 | – | – | Cc1cccc(NC(=O)Nc2ccc(CCNc3ncnc4oc(-c5ccccc5)c(Cl)c34)cc2)c1 | – | – | – | –
66.3 | 86.1 | – | – | CCc1cccc(NC(=O)Nc2ccc(CCNc3ncnc4oc(-c5ccccc5)c(Cl)c34)cc2)c1 | – | – | – | –
198 | 122 | – | – | O=C(Nc1ccc(CCNc2ncnc3oc(-c4ccccc4)c(Cl)c23)cc1)Nc1ccccc1CN1CCCCC1 | – | – | – | –
139 | 443 | – | – | CCc1ccc(NC(=O)Nc2ccc(CCNc3ncnc4oc(-c5ccccc5)c(Cl)c34)cc2)cc1 | – | – | – | –
150 | 353 | – | – | O=C(Nc1ccc(CCNc2ncnc3oc(-c4ccccc4)c(Cl)c23)cc1)Nc1ccc(CN2CCC(O)CC2)cc1 | – | – | – | –
90.2 | 102 | – | – | O=C(Nc1ccc(CCNc2ncnc3oc(-c4ccccc4)c(Cl)c23)cc1)Nc1cccc(CN2CCCCC2)c1 | – | – | – | –
67.8 | 83.6 | – | – | O=C(Nc1ccc(CCNc2ncnc3oc(-c4ccccc4)c(Cl)c23)cc1)Nc1cccc(CN2CCC(O)CC2)c1 | – | – | – | –
> 1000 | > 1000 | – | – | CC(C)Cc1ccc(NC(=O)Nc2ccc(CCNc3ncnc4oc(-c5ccccc5)c(Cl)c34)cc2)cc1 | – | – | – | –
228 | 78.9 | 1510 | 133 | O=C(Nc1ccc(CCNc2ncnc3oc(-c4ccccc4)c(Cl)c23)cc1)Nc1ccccc1CN1CCC(O)CC1 | 310 | 3.5 | – | Active
9 | 140 | 132 | > 10000 | CCN(C)Cc1cccc(NC(=O)Nc2ccc(CCNc3ncnc4oc(-c5ccccc5)c(Cl)c34)cc2)c1 | 342 | 9.7 | – | –
– | – | 73.4 | 23.7 | CN(C)Cc1ccccc1NC(=O)Nc1ccc(CCNc2ncnc3oc(-c4ccccc4)c(Cl)c23)cc1 | 70 | 3.1 | – | Active
> 1000 | 700 | – | – | CC(C)Cc1ccccc1NC(=O)Nc1ccc(CCNc2ncnc3oc(-c4ccccc4)c(Cl)c23)cc1 | – | – | – | –
525 | 336 | – | – | CC(C)c1ccccc1NC(=O)Nc1ccc(CCNc2ncnc3oc(-c4ccccc4)c(Cl)c23)cc1 | – | – | – | –
55.5 | 73.3 | – | – | Cc1ccc(NC(=O)Nc2ccc(CCNc3ncnc4oc(-c5ccccc5)c(Cl)c34)cc2)cc1 | – | – | – | –
83.2 | 60.2 | – | – | Cc1ccccc1NC(=O)Nc1ccc(CCNc2ncnc3oc(-c4ccccc4)c(Cl)c23)cc1 | – | – | – | –
52 | 66.3 | 390 | 191 | O=C(Nc1ccccc1)Nc1ccc(CCNc2ncnc3oc(-c4ccccc4)c(Cl)c23)cc1 | 153 | 7.3 | Active | –
247 | > 1000 | – | – | CC(C)Cc1cccc(NC(=O)Nc2ccc(CCNc3ncnc4oc(-c5ccccc5)c(Cl)c34)cc2)c1 | – | – | – | –
178 | 66.2 | – | – | CCc1ccccc1NC(=O)Nc1ccc(CCNc2ncnc3oc(-c4ccccc4)c(Cl)c23)cc1 | – | – | – | –
98.3 | 455 | – | – | CN(C)Cc1ccc(NC(=O)Nc2ccc(CCNc3ncnc4oc(-c5ccccc5)c(Cl)c34)cc2)cc1 | – | – | – | –
232 | 835 | – | – | CCN(CC)Cc1ccc(NC(=O)Nc2ccc(CCNc3ncnc4oc(-c5ccccc5)c(Cl)c34)cc2)cc1 | – | – | – | –
21.5 | 121 | – | – | CCN(CC)Cc1cccc(NC(=O)Nc2ccc(CCNc3ncnc4oc(-c5ccccc5)c(Cl)c34)cc2)c1 | – | – | – | –
> 1000 | > 1000 | – | – | CC(C)c1ccc(NC(=O)Nc2ccc(CCNc3ncnc4oc(-c5ccccc5)c(Cl)c34)cc2)cc1 | – | – | – | –
462 | 526 | – | – | CCN(CC)Cc1ccccc1NC(=O)Nc1ccc(CCNc2ncnc3oc(-c4ccccc4)c(Cl)c23)cc1 | – | – | – | –
